Measured values: ChEMBL document CHEMBL2202955, “Identification of Potent, Selective, Cell-Active Inhibitors of the Histone Lysine Methyltransferase EZH2” (ACS Med Chem Lett, 2012)

Experiments:
[1] = target: Histone-lysine N-methyltransferase EZH2 (Homo sapiens, UniProt Q15910); test: Inhibition of EZH2-mediated nuclear H3K27 methylation in human HCC1806 cells after 72 hrs by immunofluorescence analysis; assay type: cell-based
How it was run: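 HCC1806 breast cancer cells were exposed to compound for 72 h. Nuclear H3K27me3 was quantified by an immunofluorescence imaging assay and normalized to total H3. Values are the mean of at least three independent replicates.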

[2] = target: Histone-lysine N-methyltransferase SUV39H2 (Homo sapiens, UniProt Q9H5I1); test: Inhibition of SUV39H2 using histone H3 as substrate preincubated for 10 mins followed by addition of [3H]SAM and incubated for 60 mins
Chain of Histone-lysine N-methyltransferase SUV39H2 (Q9H5I1 whole entry): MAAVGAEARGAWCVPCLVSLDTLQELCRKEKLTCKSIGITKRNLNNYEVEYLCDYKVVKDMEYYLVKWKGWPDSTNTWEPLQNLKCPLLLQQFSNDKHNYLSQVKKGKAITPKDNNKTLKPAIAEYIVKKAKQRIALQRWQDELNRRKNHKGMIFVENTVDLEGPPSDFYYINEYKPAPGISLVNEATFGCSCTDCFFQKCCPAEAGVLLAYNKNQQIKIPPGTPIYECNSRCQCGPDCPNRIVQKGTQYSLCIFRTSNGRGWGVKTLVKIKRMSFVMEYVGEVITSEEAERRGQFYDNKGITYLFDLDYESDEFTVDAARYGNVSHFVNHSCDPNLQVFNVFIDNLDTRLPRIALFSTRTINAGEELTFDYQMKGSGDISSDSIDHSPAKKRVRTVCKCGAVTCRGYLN
How it was run: (§1)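 Panel of methyltransferases tested for selectivity. […] Values are the mean of at least two independent replicates.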

[3] = target: Protein arginine N-methyltransferase 5 (Homo sapiens, UniProt O14744); test: Inhibition of PRMT5 using histone H3 as substrate preincubated for 10 mins followed by addition of [3H]SAM and incubated for 60 mins; how it was run: as §1
Chain of Protein arginine N-methyltransferase 5 (O14744 whole entry): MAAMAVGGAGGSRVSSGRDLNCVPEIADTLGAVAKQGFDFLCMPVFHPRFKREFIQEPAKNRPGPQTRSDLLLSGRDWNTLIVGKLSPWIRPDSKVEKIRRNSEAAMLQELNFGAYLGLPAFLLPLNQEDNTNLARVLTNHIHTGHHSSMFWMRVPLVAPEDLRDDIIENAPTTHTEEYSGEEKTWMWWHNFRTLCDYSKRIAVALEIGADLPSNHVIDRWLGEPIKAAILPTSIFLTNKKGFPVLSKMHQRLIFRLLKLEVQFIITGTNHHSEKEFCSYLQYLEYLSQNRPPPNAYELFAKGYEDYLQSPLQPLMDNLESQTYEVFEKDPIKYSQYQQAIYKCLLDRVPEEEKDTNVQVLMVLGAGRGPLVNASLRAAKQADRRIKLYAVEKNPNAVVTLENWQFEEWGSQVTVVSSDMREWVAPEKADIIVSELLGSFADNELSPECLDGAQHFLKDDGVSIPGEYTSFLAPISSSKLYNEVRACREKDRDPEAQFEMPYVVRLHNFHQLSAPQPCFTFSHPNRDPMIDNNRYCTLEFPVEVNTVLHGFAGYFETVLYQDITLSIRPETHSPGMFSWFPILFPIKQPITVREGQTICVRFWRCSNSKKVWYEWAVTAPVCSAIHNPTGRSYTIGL

[4] = target: T1, Histone-arginine methyltransferase CARM1 (Homo sapiens, UniProt Q86X55); test: Inhibition of PRMT4 using histone H3 as substrate preincubated for 10 mins followed by addition of [3H]SAM and incubated for 60 mins; how it was run: as §1
T1 sequence (Q86X55 whole entry): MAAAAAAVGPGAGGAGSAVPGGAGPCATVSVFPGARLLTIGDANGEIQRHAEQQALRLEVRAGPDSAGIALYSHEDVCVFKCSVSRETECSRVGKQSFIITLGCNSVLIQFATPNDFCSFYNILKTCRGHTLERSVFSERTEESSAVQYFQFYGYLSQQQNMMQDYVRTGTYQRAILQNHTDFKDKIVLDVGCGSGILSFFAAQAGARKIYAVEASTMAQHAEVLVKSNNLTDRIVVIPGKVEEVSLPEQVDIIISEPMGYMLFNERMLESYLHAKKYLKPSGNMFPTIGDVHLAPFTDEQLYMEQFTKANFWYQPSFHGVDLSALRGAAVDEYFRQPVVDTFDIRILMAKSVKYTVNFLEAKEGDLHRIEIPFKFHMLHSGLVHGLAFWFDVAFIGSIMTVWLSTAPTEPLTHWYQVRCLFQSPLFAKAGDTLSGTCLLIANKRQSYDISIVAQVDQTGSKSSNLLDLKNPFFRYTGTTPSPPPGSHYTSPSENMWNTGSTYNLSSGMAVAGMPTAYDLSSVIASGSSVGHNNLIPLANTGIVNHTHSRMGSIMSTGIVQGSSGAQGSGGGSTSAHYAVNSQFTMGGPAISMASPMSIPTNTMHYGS

[5] = target: Protein arginine N-methyltransferase 3 (Homo sapiens, UniProt O60678); test: Inhibition of PRMT3 using histone H3 as substrate preincubated for 10 mins followed by addition of [3H]SAM and incubated for 60 mins; how it was run: as §1
Chain of Protein arginine N-methyltransferase 3 (O60678 whole entry): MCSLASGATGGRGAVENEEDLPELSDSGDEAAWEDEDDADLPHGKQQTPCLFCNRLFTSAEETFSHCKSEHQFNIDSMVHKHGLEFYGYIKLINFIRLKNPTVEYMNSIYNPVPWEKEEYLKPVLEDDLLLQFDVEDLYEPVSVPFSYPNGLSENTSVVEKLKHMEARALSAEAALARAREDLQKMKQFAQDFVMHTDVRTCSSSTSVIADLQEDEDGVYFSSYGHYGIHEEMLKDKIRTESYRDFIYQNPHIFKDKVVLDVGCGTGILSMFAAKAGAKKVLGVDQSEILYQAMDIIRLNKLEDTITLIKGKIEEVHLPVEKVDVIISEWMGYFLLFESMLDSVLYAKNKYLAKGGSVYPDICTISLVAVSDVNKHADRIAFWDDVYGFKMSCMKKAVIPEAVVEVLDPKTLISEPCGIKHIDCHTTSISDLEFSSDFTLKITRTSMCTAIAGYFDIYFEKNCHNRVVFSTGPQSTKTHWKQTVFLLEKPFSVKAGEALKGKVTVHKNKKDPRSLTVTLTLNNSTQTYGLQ

[6] = target: Protein arginine N-methyltransferase 1 (Homo sapiens, UniProt Q99873); test: Inhibition of PRMT1 using histone H4 as substrate preincubated for 10 mins followed by addition of [3H]SAM and incubated for 60 mins; how it was run: as §1
Chain of Protein arginine N-methyltransferase 1 (Q99873 whole entry): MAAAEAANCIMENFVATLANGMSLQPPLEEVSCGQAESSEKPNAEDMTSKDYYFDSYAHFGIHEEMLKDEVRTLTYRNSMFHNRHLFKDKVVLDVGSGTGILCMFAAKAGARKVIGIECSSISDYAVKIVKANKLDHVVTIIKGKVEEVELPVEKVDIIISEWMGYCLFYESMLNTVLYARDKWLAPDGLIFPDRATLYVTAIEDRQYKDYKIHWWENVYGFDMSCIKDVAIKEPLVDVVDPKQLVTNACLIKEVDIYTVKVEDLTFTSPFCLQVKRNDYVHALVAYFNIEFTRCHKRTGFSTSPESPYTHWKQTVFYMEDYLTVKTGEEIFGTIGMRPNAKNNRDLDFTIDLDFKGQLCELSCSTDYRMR

[7] = target: T2, Histone-lysine N-methyltransferase EHMT2 (Homo sapiens, UniProt Q96KQ7); test: Inhibition of G9a using histone H3 as substrate preincubated for 10 mins followed by addition of [3H]SAM and incubated for 60 mins; how it was run: as §1
T2 sequence (Q96KQ7 whole entry): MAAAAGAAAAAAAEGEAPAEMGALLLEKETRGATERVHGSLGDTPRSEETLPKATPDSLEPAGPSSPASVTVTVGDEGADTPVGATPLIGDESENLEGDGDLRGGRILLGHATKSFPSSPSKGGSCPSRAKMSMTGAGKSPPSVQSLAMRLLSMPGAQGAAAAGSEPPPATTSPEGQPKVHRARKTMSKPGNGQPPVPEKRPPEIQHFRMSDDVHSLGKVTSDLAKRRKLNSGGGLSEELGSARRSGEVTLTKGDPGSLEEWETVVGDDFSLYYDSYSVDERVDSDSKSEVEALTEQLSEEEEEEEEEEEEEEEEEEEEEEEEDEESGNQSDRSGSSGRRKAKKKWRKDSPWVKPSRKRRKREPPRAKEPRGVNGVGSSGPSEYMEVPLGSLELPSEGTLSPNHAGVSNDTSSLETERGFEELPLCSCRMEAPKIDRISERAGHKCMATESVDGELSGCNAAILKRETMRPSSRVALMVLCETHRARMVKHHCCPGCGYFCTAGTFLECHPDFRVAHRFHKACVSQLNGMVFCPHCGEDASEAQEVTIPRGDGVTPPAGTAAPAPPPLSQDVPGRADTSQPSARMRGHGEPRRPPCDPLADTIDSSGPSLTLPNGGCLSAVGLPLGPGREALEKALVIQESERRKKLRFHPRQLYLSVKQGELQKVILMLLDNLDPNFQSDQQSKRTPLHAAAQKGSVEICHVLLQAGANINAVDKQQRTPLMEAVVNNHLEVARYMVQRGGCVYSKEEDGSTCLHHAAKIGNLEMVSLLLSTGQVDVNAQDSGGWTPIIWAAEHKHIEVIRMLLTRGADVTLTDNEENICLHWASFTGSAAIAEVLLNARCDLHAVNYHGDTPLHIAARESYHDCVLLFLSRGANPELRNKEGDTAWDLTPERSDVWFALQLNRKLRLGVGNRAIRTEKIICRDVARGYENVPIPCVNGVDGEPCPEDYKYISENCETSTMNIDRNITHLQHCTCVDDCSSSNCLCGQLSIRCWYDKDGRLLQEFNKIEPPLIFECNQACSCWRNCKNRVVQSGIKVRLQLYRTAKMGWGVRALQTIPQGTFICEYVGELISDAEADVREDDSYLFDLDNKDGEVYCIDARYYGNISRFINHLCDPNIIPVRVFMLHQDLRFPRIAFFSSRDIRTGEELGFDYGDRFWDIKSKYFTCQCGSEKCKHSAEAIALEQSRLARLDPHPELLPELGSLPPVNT

[8] = target: DNA (cytosine-5)-methyltransferase 3A (Homo sapiens, UniProt Q9Y6K1); test: Inhibition of DNMT3a using lambda DNA as substrate preincubated for 10 mins followed by addition of [3H]SAM and incubated for 60 mins; how it was run: as §1
Chain of DNA (cytosine-5)-methyltransferase 3A (Q9Y6K1 whole entry, looked up): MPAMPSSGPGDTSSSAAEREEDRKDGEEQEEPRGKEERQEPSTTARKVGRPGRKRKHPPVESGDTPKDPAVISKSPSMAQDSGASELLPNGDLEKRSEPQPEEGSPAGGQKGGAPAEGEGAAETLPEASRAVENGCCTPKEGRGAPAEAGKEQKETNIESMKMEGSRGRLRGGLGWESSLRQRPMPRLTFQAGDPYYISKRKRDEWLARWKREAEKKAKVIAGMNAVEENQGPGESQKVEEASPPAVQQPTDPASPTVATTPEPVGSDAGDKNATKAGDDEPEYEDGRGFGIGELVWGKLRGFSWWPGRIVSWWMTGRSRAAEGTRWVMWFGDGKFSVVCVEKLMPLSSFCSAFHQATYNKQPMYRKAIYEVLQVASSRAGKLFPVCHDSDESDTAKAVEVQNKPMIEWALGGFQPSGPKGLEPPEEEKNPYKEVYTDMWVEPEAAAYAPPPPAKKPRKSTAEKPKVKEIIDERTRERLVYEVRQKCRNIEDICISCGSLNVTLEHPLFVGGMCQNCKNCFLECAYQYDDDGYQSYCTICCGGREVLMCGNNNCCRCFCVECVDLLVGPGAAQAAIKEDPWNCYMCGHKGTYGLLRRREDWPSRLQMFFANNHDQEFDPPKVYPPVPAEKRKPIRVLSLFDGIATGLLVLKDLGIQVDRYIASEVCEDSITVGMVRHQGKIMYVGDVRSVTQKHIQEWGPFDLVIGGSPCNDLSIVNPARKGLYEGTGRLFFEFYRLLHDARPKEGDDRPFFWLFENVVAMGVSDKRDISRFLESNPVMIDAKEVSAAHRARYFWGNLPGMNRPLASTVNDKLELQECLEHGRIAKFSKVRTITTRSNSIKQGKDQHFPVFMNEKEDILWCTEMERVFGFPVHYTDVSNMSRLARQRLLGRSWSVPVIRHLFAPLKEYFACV

[9] = target: DNA (cytosine-5)-methyltransferase 1 (Homo sapiens, UniProt P26358); test: Inhibition of DNMT1 using polydi-dc as substrate preincubated for 10 mins followed by addition of [3H]SAM and incubated for 60 mins; how it was run: as §1
Chain of DNA (cytosine-5)-methyltransferase 1 (P26358 whole entry): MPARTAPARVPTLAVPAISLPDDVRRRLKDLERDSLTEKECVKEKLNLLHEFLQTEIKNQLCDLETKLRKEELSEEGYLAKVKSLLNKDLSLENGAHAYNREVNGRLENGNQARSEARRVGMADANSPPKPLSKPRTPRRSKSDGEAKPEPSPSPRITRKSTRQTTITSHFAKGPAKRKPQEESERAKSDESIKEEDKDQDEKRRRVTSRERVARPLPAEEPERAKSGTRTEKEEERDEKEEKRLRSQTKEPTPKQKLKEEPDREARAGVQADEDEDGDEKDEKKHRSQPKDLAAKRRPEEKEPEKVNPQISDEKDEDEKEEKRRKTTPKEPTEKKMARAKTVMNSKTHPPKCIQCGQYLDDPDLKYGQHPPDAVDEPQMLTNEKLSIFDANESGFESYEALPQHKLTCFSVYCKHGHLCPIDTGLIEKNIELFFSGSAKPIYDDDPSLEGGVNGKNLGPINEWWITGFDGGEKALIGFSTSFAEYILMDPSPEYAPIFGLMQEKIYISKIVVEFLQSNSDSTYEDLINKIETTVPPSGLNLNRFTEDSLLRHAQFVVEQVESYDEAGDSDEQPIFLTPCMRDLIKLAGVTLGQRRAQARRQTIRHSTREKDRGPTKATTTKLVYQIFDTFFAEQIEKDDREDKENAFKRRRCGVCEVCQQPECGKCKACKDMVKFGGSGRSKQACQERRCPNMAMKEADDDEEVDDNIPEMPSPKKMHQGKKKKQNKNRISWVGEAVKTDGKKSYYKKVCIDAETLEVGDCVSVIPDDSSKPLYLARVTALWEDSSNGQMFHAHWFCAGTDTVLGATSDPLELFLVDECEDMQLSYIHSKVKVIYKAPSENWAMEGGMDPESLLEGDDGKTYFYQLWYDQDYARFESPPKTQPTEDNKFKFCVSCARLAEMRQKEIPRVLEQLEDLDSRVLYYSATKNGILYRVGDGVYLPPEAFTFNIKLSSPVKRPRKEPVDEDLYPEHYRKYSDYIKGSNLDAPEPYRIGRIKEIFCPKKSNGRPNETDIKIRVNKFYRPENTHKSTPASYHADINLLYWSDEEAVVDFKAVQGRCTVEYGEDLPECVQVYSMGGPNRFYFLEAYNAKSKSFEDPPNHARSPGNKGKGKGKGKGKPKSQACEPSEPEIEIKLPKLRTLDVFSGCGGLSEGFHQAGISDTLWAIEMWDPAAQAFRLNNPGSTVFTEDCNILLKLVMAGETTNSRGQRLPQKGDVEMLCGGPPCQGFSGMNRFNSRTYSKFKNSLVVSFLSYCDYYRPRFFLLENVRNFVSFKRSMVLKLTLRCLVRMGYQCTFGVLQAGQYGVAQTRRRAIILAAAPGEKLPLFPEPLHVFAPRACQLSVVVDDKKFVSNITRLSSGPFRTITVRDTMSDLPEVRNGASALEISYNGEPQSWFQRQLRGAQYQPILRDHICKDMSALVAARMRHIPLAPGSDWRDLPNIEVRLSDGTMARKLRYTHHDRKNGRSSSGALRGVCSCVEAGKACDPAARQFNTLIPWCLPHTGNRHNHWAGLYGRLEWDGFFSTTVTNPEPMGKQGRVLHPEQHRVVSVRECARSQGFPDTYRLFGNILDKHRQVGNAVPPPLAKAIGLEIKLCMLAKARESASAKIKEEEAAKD

[10] = target: EZH1/SUZ12/EED/AEBP2/RBBP4 complex; test: Inhibition of PRC2 complex of EZH1, EED, SUZ12, AEBP2 and RbAp48 using histone H3 peptide (21 to 44) as substrate and [3H]SAM after 1 hr by SPA; assay type: protein-complex assay; how it was run: as §1
[11] = target: EZH2/SUZ12/EED/RBBP7/RBBP4; test: Inhibition of PRC2 complex of FLAG-EZH2, EED, SUZ12, AEBP2 and RbAp48 using histone H3 peptide (21 to 44) as substrate and [3H]SAM after 1 hr; assay type: protein-complex assay

Row | SMILES | IC50 [1] | IC50 [2] | IC50 [3] | IC50 [4] | IC50 [5] | IC50 [6] | IC50 [7] | IC50 [8] | IC50 [9] | IC50 [10] | IC50 [11] | inhibition [1]
1 | CCCc1cc(C)[nH]c(=O)c1CNC(=O)c1cc(-c2ccc(N3CCN(C)CC3)nc2)cc2c1cnn2C(C)C | 0.079 µM | > 100 µM | > 100 µM | 116 µM | 54 µM | > 100 µM | > 100 µM | > 100 µM | 121 µM | 0.1 µM | 0.004 µM | –
2 | Cc1cc(C)c(CNC(=O)c2cc(-c3ccc(N4CCN(C)CC4)nc3)cc3c2cnn3C(C)C)c(=O)[nH]1 | 0.324 µM | > 100 µM | > 100 µM | > 100 µM | > 100 µM | > 100 µM | > 100 µM | > 100 µM | > 100 µM | 2.5 µM | 0.02 µM | Dose-dependent effect
3 | CCCc1cc(C)[nH]c(=O)c1CNC(=O)c1cc(-c2ccnc(N3CCN(C)CC3)c2)cc2c1cnn2C(C)C | 0.174 µM | 123 µM | > 100 µM | 128 µM | 74 µM | > 100 µM | > 100 µM | > 100 µM | > 100 µM | 0.24 µM | 0.004 µM | –
